High-throughput results: PubChem, The Scripps Research Institute Molecular Screening Center
SIAE inh: blocks human sialic acid acetylesterase. SIAE FP-Rh probe binding, fluorescence polarization. inhibition, % at 9.66 µM. 370,000 compounds, 0.69% hits;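 active means inhibition above a cutoff: mean of compounds within the control limits plus 3 SD of those, cut at about 17% in these data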
HTRA1 inhibitor: inhibitors of human serine peptidase HTRA1. recombinant HTRA1, FP-rhodamine activity-based probe, fluorescence polarization. inhibition, % at 5.96 µM. 340,000 compounds, 0.5% hits; in the data active means inhibition above about 36%
ABHD4 inh: inhibits mouse alpha/beta hydrolase domain 4; 370,000 compounds, 0.54% hits; AID 720543; purified mABHD4, FP-Rh probe fluorescence polarization; inhibition, % at 8.92 µM; Q8VD66;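 active means inhibition exceeding the mean over every tested compound plus 3 SD, cut at about 30% in these data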
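Doses – 8.92 µM, single dose · Material – wild-type mouse ABHD4 protein · Replication – single well per compound (singlicate) · Measure – percent inhibition of probe binding, normalized to plate controls · Schedule – 45 min compound pre-incubation plus 60 min probe step, 25 °C · Detection – fluorescence polarization with parallel and perpendicular emission, 525/598 nm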
PRMT1 FP inh: PRMT1 (human) inhibition, primary screen | Q99873 | recombinant PRMT1, activity-based probe fluorescence polarization | inhibition, % at 2.79 µM | 370,000 compounds, 1.3% hits;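 active means inhibition above about 21% made by adding two undisclosed values, limit read from the data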
TCR-CD3 inh: human TCR-CD3 binding inhibition; TAMRA-labeled TCR probe fluorescence, biochemical; inhibition, % at 9.4 µM; 360,000 compounds, 0.37% hits; in the data active means inhibition above about 19%;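 further: recombinant mutant TCR 2C K166C tagged with TAMRA read by polarization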
PRMT1 confirm: confirmation of human PRMT1 inhibitors | recombinant His-PRMT1, activity-based probe fluorescence polarization | shares compounds with PRMT1 FP inh | 3,300 compounds, 42% hits | inhibition, % at 2.79 µM | AID 687036;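 active means mean inhibition across replicates above the hit cutoff derived for the earlier primary screen, cut at about 22% in these data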
Hits are given with their value; - = inactive; . = no result shown. In the library only some 2.6% were active in any assay of this set; here they are far more common.

SMILES	SIAE inh	HTRA1 inhibitor	ABHD4 inh	PRMT1 FP inh	TCR-CD3 inh	PRMT1 confirm
COCCn1c(SCCN2CCOCC2)nc2c1c(=O)[nH]c(=O)n2C	-	-	-	38	-	40
O=C(OCC#CCSc1nnc(-c2cccc3ccccc23)o1)c1cc(F)c(F)c(F)c1	-	.	-	-	.	.
C[C@H]1C=C(C(=O)NCc2nc3ccccc3[nH]2)O[C@@H](OCCCCO)C1	-	-	-	41	-	-
COc1cccc(-c2nnc(SCC(=O)OC(C)C)n2-c2ccc(Cl)cc2)c1	-	.	-	-	.	.
O=S1(=O)CC2c3ccc(F)cc3CN2CN1CCc1ccccc1 (stereo not given)	-	.	-	-	.	.
O=C(Nn1c(O)c(C=C2N=c3ccccc3=N2)sc1=S)c1cccc(Cl)c1	-	-	-	38.7	-	-
Cc1ccc(CNC(=O)O[C@H]2CC[C@@]34CCCN3C(=O)CCC[C@H]4[C@H]2C)o1	-	.	-	-	.	.
Cc1ccc(N=Cc2c(O)n(C)c(=O)n(C)c2=O)nc1	-	-	-	29	-	-
Cc1ccc(C(=O)OCC(=O)NNC(=O)c2ccccc2)c(O)c1	-	-	-	-	-	.
O=C(CN(C(=O)OCC1c2ccccc2-c2ccccc21)[C@@H](Cc1ccccc1)C(=O)O)OCc1ccc(C(=O)NCc2ccccc2)cc1	-	.	-	-	.	.
c1ccc(Nc2cccc(Nc3ccccc3)n2)cc1	-	-	-	37	-	42
COc1ccc(Br)cc1C1CC(=O)N2CN(Cc3ccccc3)CSC2=C1C#N (stereo not given)	-	-	-	25	-	-
O=C(CCl)NCCNC(=O)c1cc(OCC(F)(F)F)ccc1OCC(F)(F)F	-	.	-	-	-	.
Cc1cccc(NC(=O)CC2SC(=O)N(c3ccccc3)C2=O)c1 (stereo not given)	-	-	-	-	-	.
N#Cc1c(N)[nH]c(=S)c(C#N)c1-c1ccccc1	-	-	-	38	-	-
C=CCOc1c(Cl)cc(CNCCC)cc1Cl	-	-	-	-	-	.
COc1ccc(CNC(=O)CSc2nccn(-c3ccc(F)c(F)c3)c2=O)cc1	-	-	-	33	-	27
Cc1ccc(NC(=O)CC2SC3=NCCN3C2=O)cc1 (stereo not given)	-	-	-	94	-	-
COc1ccc(CCNC(=O)CC2SC(=NCc3ccccc3)NC2=O)cc1 (stereo not given)	-	-	-	-	-	.
O=C(Nc1cccc(Br)c1)OC1CC2CC1[C@H]1CCCCN1C2 (stereo not given in full)	-	.	-	-	.	.
Cc1ccc(NC(=S)N2CCSC2c2cccs2)cc1 (stereo not given)	-	-	-	60	-	-
O=C(Nc1ccccc1F)c1cc(-c2ccco2)nc2ccccc12	-	-	-	-	-	.
O=C(NC(=S)NNC(=O)c1ccccc1F)c1cccnc1	-	.	-	-	-	.
COC(=O)[C@]12C[C@H](CC(=O)NCc3cccs3)C(=O)N(Cc3ccco3)C1=C[C@H](C(C)(C)C)O[C@@H]2C	-	.	-	-	.	.
CC1(C)C2CCC(CN=C(N)CSS(=O)(=O)O)C1C2 (stereo not given)	-	-	-	88.3	-	68.7
SMILES	SIAE inh	HTRA1 inhibitor	ABHD4 inh	PRMT1 FP inh	TCR-CD3 inh	PRMT1 confirm
COc1ccc(NC(=S)NC(=O)/C=C/c2ccco2)cc1	-	-	-	-	-	.
CCCNC(=O)c1nnsc1S(=O)c1ccc(Cl)cc1 (stereo not given)	-	-	-	95	-	90
S=C1SCN(Cc2ccccn2)CN1Cc1ccco1	-	-	-	29.7	-	-
Cc1ccc(C(=O)Nn2c(O)c(C=C3N=c4ccccc4=N3)sc2=S)cc1	-	-	-	55.2	-	-
Oc1ccc(CNc2ccccc2Br)c2cccnc12	-	.	-	32.4	.	-
COc1cc(OC)cc(C(=O)NC(=S)Nc2cccnc2)c1	-	-	-	-	-	.
Cc1ccc(NC(=O)/C=C\C(=O)NCC(=O)O)cc1C	-	-	-	40.5	-	-
COc1ccc(S(=O)(=O)N(C(C)=O)c2ccc3oc(=O)sc3c2)cc1	-	-	-	94	-	64
